Reference: ChEMBL document CHEMBL4513216, “Probing the Open Global Health Chemical Diversity Library for Multistage-Active Starting Points for Next-Generation Antimalarials” (ACS Infect Dis, 2020)

Assay: Toxicity liver stage against HepG2, at 10uM
Assay type: cell-based
Design: test concentration 10 uM, cell line HepG2-A16-CD81EGFP
Conditions: human, HepG2-A16-CD81EGFP cells; read-out: INHIBITION
Outline: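 Uninfected HepG2-A16-CD81EGFP cells, 3 × 10^3 per well, 1536-well, plated on prespotted compound at 10 μM final, parasite-free screening media added to match infected plates; puromycin 10 μM positive, DMSO 0.5% negative; run in parallel with 48 h PbLuc assay at 37 °C, 5% CO2; viability by CellTiter-Glo luminescence, normalized to controls.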

Row | SMILES | cytotoxicity at 10 µM [%]
1 | O=C1CC(N2CCN(c3ccc(F)cc3)CC2)C(=O)N1Cc1cccs1 (centres undefined) | -0.31
2 | CN1CCC(N2CC[C@H](c3nc4ccc(C(F)(F)F)cc4[nH]3)C2)CC1 | -10.2
3 | Cc1ccc(-c2ccc(=O)n(CC(=O)Nc3nccs3)n2)cc1 | -10.2
4 | Cc1cccc2nc(CSCC(=O)Nc3nnc(C(C)C)s3)cc(=O)n12 | -3.95
5 | CC(=O)N1N=C(c2ccco2)OC1C(=O)N(C)CCc1ccccc1 (centres undefined) | -0.0253
6 | O=C(O)CCn1ccc2cc(Br)ccc21 | 10.7
7 | COc1cc2nc(C)n(CC(=O)NCCC(C)C)c(=O)c2cc1OC | -3.79
8 | CSc1sc2c(O)cc(=O)[nH]c2c1C(N)=O | -2.1
9 | COc1cccc2c1ccn2CCC(=O)Nc1c2c(nn1C)CSC2 | 5.11
10 | COc1cc(C2SC(C)=Nc3c2c(=O)[nH]n3C2CCCC2)ccc1O (centres undefined) | 3.54
11 | Cc1cc(C)nc(N2CCC(C(=O)Nc3n[nH]c(C(C)C)n3)CC2)n1 | 4.07
12 | CC(=O)Nc1nc2c(s1)CN(CC(=O)Nc1ccc(C)c(Cl)c1)CC2 | -6.17
13 | COc1ccc(-n2nnc(C(=O)NCC3CCCCC3)n2)cc1 | 1.01
14 | O=C(c1nnn(-c2ccccc2F)c1-c1ccccn1)N1CCSCC1 | 1.32
15 | Cc1csc(NC(=O)C2CSCCC(=O)N2)n1 (centres undefined) | 4.14
16 | COC(CNC(=O)C1CCCC1)c1ccc(C)s1 (centres undefined) | 4.45
17 | c1ccc(COCC2CNCc3nccn3C2)nc1 (centres undefined) | 14.4
18 | CS(=O)(=O)N1Cc2nc(C(=O)NCc3ccccc3)oc2C1 | -3.46
19 | CCN(CC)c1ccc2ccc(C(=O)NC3CC3)cn12 | -2.6
20 | CNC(=O)[C@H]1C[C@@H]2CN(C(=O)c3cscn3)C[C@@H]2N1S(C)(=O)=O | -5.17
21 | CCn1cc(S(=O)(=O)N2CCN(S(=O)(=O)c3ccc(Br)s3)CC2)c(C)n1 | 4.64
22 | COCc1nc(N(C)C)ncc1C(=O)NC(C)c1ccccc1 (centres undefined) | 6.03

Row | SMILES | cytotoxicity at 10 µM [%]
23 | CC(C)(C)NC(=O)[C@@H]1CNC[C@]12Cc1ccccc1C(=O)N2 | -0.42
24 | COCC1CN(C(C)=O)CCN(c2cc(C)ncn2)C1 (centres undefined) | 4.96
25 | O=C(O)C1(Cc2cc(-c3ccc(F)cc3F)no2)CCOCC1 | 3.37
26 | CC(C)NC(=O)c1cc(-c2ccc(S(C)(=O)=O)cc2)nc2c1cnn2C | 4.21
27 | CCOc1nnc(CN(CC)CC(=O)NC(C)(C)C)s1 | -13.7
28 | COCCN(Cc1ccccc1)C(=O)c1csc(-c2nnc[nH]2)n1 | 4.9
29 | CCC(CC)c1cc(C(=O)N2CCN(C(C)C(N)=O)CC2)on1 (centres undefined) | 5.82
30 | COC(=O)c1ccc(NCc2csc(C)n2)cc1Cl | -5.08
31 | CN1CCC(NC(=O)c2cc(Cl)cc(Br)c2O)C1=O (centres undefined) | 4.84
32 | N#CC1COCCN1S(=O)(=O)c1ccc(F)c(Br)c1 (centres undefined) | 4.43
33 | O=C1CCCN1CCCN1CCCC1Cn1cccn1 (centres undefined) | -1.82
34 | N#Cc1ccc(CN2CCN(c3ccncc3Cl)CC2=O)cc1 | 4.64
35 | CCn1cc(C(=O)N(C)Cc2c(F)cccc2Cl)cn1 | -4.66
36 | CC(=O)N1CCC(C(=O)N2CCC(=Cc3cccc(F)c3)CC2)CC1 | 3.5
37 | N#Cc1cccc(S(=O)(=O)NC(=O)c2csc(-c3ccco3)n2)c1 | 4.34
38 | Cc1nc(-c2ccco2)ccc1C(=O)NCCCN1CCOCC1 | -4.02
39 | Cc1cc(Cl)ccc1NCC(=O)Nc1cc(C(C)(C)C)no1 | 0.521
40 | O=C(NCC1CCS(=O)(=O)C1)c1cccc(CN2CCCC2)c1 (centres undefined) | -0.986
41 | CCc1nnc2n1CCN(CC(=O)N(CC)C1=CCCCC1)C2 | -0.0192
42 | Cc1cccc(NC(=O)[C@@H]2CCCN2Cc2nnc(C(C)C)n2C)n1 | 5.81
43 | Cc1ccccc1N1CCN(C(=O)c2cccnc2-n2cncn2)CC1 | 8.35
44 | N#Cc1cccnc1NCCNC(=O)N1CCCC(N2CCCC2)C1 (centres undefined) | 7.61

Row | SMILES | cytotoxicity at 10 µM [%]
45 | Cc1ncc(CNC2CCc3nc(C(C)C)nn3C2)s1 (centres undefined) | 3.97
46 | CCCN1CCC(CNC(=O)N2CCCC2c2c(C)n[nH]c2C)CC1 (centres undefined) | -0.686
47 | O=C(NCCOc1ncc(Cl)cc1Cl)c1ccoc1 | 0.191
48 | CCn1ccnc1CN1CCN(CCc2ccncc2)CC1C (centres undefined) | -3.04
49 | Cc1ccc(-c2nc(CN3CCn4c(nnc4C4CC4)C3)no2)cc1 | -1.99
50 | CCOc1ccc(CN(C)C2CCN(c3cc(C)nn3C)C2=O)cc1 (centres undefined) | 1.66
51 | CCc1ccc(CCC(=O)NCc2nnc[nH]2)cc1 | 7.47
52 | CC1CN(C(=O)c2ccnc(OCCN(C)C)c2)c2ccccc21 (centres undefined) | -0.343
53 | CC(C)(C)OC(=O)N1CC(CC(=O)NCc2ccnc(C3CC3)c2)C1 | 5.54
54 | CC(C1CC1)N(CC(=O)NC(=O)NC1CC1)C1CC1 (centres undefined) | 4.84
55 | CCn1c(CN2CCOC(Cn3cncn3)C2)nc2c(F)cccc21 (centres undefined) | -5.42
56 | Cc1csc(CN2CC(CO)Oc3ccccc32)n1 (centres undefined) | 6.62
57 | O=C(Nc1cccs1)NC(CCCO)c1ccccc1 (centres undefined) | 9.18
58 | O=C1C(Nc2nccn3cnnc23)CCCN1c1ccccc1Cl (centres undefined) | 9.05
59 | O=C(Cc1ccccn1)N1CCN(CC2CC2)c2ncccc2C1 | 1.34
60 | Cn1c(-c2ccc(F)cc2)cn2cc(C(=O)N3CCC(N)C3)nc2c1=O (centres undefined) | 4.43
61 | CC1(C)CNC(=O)c2nc(CCN3CCCCC3CO)[nH]c2C1 (centres undefined) | -3.24
62 | O=C1CCC2(CCN(CC[C@H](O)c3ccccc3)CC2)CN1CCO | -4
63 | CCN1CC2(CCC1=O)CCN(Cc1cc(F)ccc1Cl)CC2 | 6.58
64 | Cc1n[nH]c(C)c1CCN(C)c1ccc(-c2nc(C3CC3)no2)cn1 | 2.08
65 | O=C(Cn1cccn1)N(CCO)CCSc1ccc(Cl)cc1 | 0.513
66 | Cc1cc(C(=O)N2CCC3(CC(=O)NC3=O)C2)c(-c2ccccc2)o1 (centres undefined) | -3.15

Row | SMILES | cytotoxicity at 10 µM [%]
67 | COc1nc2c(cc1C(=O)NCc1noc(Cc3cccs3)n1)CCC2 | -6.36
68 | Cc1ccc(C(=O)NCCC2CN(c3cnn(C)c(=O)c3)CCO2)s1 (centres undefined) | -1.38
69 | O=C(c1cccc(O)c1)N1C[C@@H](CN2CCCCC2)[C@@H](CO)C1 | -2.88
70 | CCN(C)C[C@@H]1CN(C(=O)NC2CCCCC2)C[C@@H]1CO | -1.53
71 | O=C(NCCc1c[nH]cn1)c1ccccc1C1CCNC1 (centres undefined) | 12.8
72 | Cc1nc(C(F)(F)F)nc(N2CCC(O)(C(=O)O)CC2)c1C | 10.4
73 | Cc1nc(-c2cc(Cl)c3c(c2)CC(CN)O3)c[nH]1 (centres undefined) | -12.2
74 | Cc1cc(C)n2nc(CC(=O)N[C@H]3C[C@H]4CN(C)CCN4C3)nc2n1 | -2.9
75 | CC(C)Nc1cc(N2CCC(n3cc(C4CC4)nn3)CC2)ncn1 | 7.88
76 | O=C(c1coc(CN2CCN(c3ccccc3F)CC2)n1)N1CCCC1 | 19.2
77 | Cc1cc(C)n(-c2ccc(C(=O)NCc3cncn3CC(C)C)cc2)n1 | -4.04
78 | O=C1OCCN1Cc1ncnn1Cc1c(F)cccc1Cl | -1.26
79 | Cc1noc(C)c1CN1C[C@@H](NS(=O)(=O)N(C)C)[C@H](C(C)C)C1 | 3.61
80 | CC(C)n1ccnc1C1CCCN(c2ccccn2)C1 (centres undefined) | 1.28
81 | COc1ccc(CN(C)[C@@H]2CN(C(=O)c3cccs3)C[C@H]2O)cc1 | -0.619
82 | Cn1cc(CCNC(=O)NCc2ccc3c(c2)OCCO3)cn1 | -10.7
83 | Cc1cnn(CC2CCCN2C(=O)c2cccc3[nH]ncc23)c1 (centres undefined) | -10.8
84 | Cc1ccc(C(=O)NS(=O)(=O)c2ccccc2C)c(=O)[nH]1 | -8.48
85 | O=C(CSc1ccccc1Cl)NS(=O)(=O)c1ccc2c(c1)OCCO2 | -10.7
86 | Cn1ncc2c(=O)[nH]c(CN3CCCC3c3cccs3)nc21 (centres undefined) | -4.43
87 | Cc1nccn1CC1CCCN1S(=O)(=O)Cc1ccon1 (centres undefined) | -9.57
88 | CN1CCN(C(=O)c2cnc3c(cnn3C3CCCC3)c2)CC1 | -14.6

Row | SMILES | cytotoxicity at 10 µM [%]
89 | Cc1cc(OCC(=O)N2CCCC(c3ccn[nH]3)C2)no1 (centres undefined) | 0.0241
90 | Cn1cnc2c1CCN(CCS(=O)(=O)c1ccccc1)C2 | -3.32
91 | Cc1nc(C)n(CC2CN(CCCOc3ccccc3C)CCO2)n1 (centres undefined) | 5.63
92 | CC(O)CN1CCC(CNCc2cccc(C(N)=O)c2)CC1 (centres undefined) | -8.99
93 | Cc1nc(C)n(CC2CCCN2Cc2cscn2)n1 (centres undefined) | -2.05
94 | CC(N)Cc1ccccc1Sc1ccccc1 (centres undefined) | 5.41
95 | CCn1cc(CN2C[C@@H]3CCCN3C[C@@H]2CCSC)cn1 | -13.9
96 | CC(C)N(C)Cc1cnc2n1CCN(C(=O)Cc1ccccn1)C2 | -0.405
97 | CN(C)CCNC(=O)C1Cc2nc(-c3ccccc3)sc2N1CC1CC1 (centres undefined) | 5.15
98 | O=C(CO[C@@H]1CC[C@H]2[C@H]1OCCN2c1ncccn1)N1CCCC1 | -7.58
99 | Cc1cc(C(=O)N2CCC3(CC2)COCCN(c2cccnc2)C3)[nH]n1 | -2.66
100 | Cn1nc(Cn2cccc2)c2c1CN(Cc1ccoc1)C2 | 2.96
101 | CCC1=N[C@@]2(CC[C@@H]3CN(CC4CC4)C[C@@H]32)C(=O)N1C | 0.153
102 | c1ccc(CO[C@@H]2C[C@H]3CN(c4ncccn4)CCN3C2)nc1 | -7.49
103 | NC(=O)N1CCC2(CCN(Cc3ccccn3)C2=O)C1 (centres undefined) | 3.39
104 | COCCN1CCO[C@@H]2CN(Cc3ccc(C)s3)C[C@@H]2C1 | -8.81
105 | CS(=O)(=O)N1C[C@H]2CCCN(Cc3cccs3)[C@H]2C1 | 7.69
106 | Cc1noc(C)c1CN1CCO[C@H]2CN(C(=O)N3CCCC3)C[C@H]21 | 8.01
107 | NC1CCC(NC(=O)c2ccc3nc(-c4ccc(F)cc4)cn3c2)CC1 (centres undefined) | -17.7
108 | CC1CCN(c2nc3cn(-c4ccc(F)cc4)c(=O)c-3c[nH]2)CC1 | 3.47
109 | O=C1NCC2(CCC(C(=O)N3CCC(O)CC3)CC2)Oc2ccccc21 (centres undefined) | -21.7
